# Where a SMILES comes first, the peptide text is derived from it. [ ]: non-standard residue; d: D form. The star is where a group is joined. Dmt = Cc1cc(O)cc(C)c1C[C@H](N)C(=O)O; Tic = O=C(O)[C@@H]1Cc2ccccc2CN1; Cbz = O=C(OCc1ccccc1)*
# Assays:
# [1] = target: Opioid receptors; mu & delta (Homo sapiens) (UniProt P41143+P35372); assay: Selectivity for synaptosomal Mu rather than Delta Opioid Receptors; format: protein assay
# [2] = Inhibition constant against synaptosomal Delta Opioid Receptor
# Summary of the method: (§1)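 Competitive binding on synaptosomal membranes from several separate preparations, run as independent duplicate assays with five to eight peptide doses each. Ki derived by the Cheng–Prusoff relation. Values reported as mean ± SE with n repetitions.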
# [3] = target: T1, Delta-type opioid receptor (Mus musculus, UniProt P32300); assay: Agonistic activity against delta opioid receptor of mouse vas deferens assay; format: functional, tissue-based
# Summary of the method: (§2)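 Electrically stimulated isolated tissue: guinea pig ileum for μ and mouse vas deferens for δ. Agonist IC50 taken from dose–response curves. Values are mean ± SE from at least five fresh tissue samples.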
# [4] = Inhibition constant against synaptosomal Mu opioid receptor; summary of the method: as §1
# [5] = target: T1, Delta-type opioid receptor; assay: Antagonist activity in mouse vas deferens assay; format: functional, tissue-based; conditions: read-out: pA2 (converted)
# Summary of the method: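 Electrically stimulated mouse vas deferens, with deltorphin C as the δ agonist. Antagonism expressed as pA2: the negative log of the molar antagonist concentration that doubles the agonist concentration needed to restore the original submaximal response.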
# [6] = target: Mu-type opioid receptor (Cavia porcellus, UniProt P97266); assay: Agonist activity against mu opioid receptor of guinea pig ileum; format: functional, tissue-based; summary of the method: as §2
# Chain of Mu-type opioid receptor (P97266 whole entry): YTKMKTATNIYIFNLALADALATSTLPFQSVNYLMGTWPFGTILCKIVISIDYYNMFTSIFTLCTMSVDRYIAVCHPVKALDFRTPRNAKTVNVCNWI
# T1 sequence (P32300 whole entry): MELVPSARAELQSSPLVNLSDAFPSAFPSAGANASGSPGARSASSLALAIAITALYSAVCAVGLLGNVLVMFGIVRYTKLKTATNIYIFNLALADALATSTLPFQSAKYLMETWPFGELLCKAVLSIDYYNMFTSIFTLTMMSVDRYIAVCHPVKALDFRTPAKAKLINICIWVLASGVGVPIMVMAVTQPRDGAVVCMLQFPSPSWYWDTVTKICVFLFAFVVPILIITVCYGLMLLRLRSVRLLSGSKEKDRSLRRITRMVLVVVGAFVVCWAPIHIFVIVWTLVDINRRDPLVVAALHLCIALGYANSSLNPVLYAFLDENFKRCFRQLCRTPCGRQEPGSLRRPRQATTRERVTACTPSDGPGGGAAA
# Chain of Opioid receptors; mu & delta (Homo sapiens) (P35372 whole entry, looked up): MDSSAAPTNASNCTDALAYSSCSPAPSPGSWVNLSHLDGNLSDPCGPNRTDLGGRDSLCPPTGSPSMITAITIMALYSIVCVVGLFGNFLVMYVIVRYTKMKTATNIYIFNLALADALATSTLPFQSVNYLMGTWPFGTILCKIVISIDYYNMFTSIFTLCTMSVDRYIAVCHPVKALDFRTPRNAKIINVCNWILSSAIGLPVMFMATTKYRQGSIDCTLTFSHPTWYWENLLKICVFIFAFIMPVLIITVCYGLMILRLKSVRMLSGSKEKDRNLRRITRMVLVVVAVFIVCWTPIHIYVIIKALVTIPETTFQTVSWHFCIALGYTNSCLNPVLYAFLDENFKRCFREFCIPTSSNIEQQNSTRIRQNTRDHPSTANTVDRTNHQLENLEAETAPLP
# Chain of Opioid receptors; mu & delta (Homo sapiens) (P41143 whole entry, looked up): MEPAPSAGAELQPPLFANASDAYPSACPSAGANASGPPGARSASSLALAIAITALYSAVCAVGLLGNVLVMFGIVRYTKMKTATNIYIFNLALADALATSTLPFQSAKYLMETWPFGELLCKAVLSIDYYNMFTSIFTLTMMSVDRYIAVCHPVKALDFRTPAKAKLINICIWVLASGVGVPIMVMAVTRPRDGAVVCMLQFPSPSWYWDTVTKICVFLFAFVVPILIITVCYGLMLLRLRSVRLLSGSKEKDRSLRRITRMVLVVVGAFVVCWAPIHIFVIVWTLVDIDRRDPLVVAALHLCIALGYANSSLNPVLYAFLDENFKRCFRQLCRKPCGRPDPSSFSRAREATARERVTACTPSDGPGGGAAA
smiles,measurement,setting,value
Cc1cc(O)cc(C)c1C[C@H](N)C(=O)N1Cc2ccccc2C[C@H]1C(=O)N[C@@H](Cc1ccccc1)C(=O)N[C@@H](CCCCNC(=O)OCc1ccccc1)C(N)=O (H-[Dmt][Tic]FK(Cbz)-NH2),Selectivity,[1],5
same,Ki,[2],0.23 nM
same,IC50,[3],> 10000 nM
same,Ki,[4],1.14 nM
same,Kb,[5],3.8 nM
same,IC50,[6],1890 nM
Cc1cc(O)cc(C)c1C[C@H](N)C(=O)N[C@H](CCC/N=C(/N)N[N+](=O)[O-])C(=O)N[C@@H](Cc1ccccc1)C(=O)N[C@@H](CCCCNC(=O)OCc1ccccc1)C(=O)O,Ki,[2],47.6 nM
same,IC50,[3],682 nM
same,Ki,[4],1.45 nM
same,IC50,[6],63 nM
Cc1cc(O)cc(C)c1C[C@H](N)C(=O)N[C@H](CCCN=C(N)N[N+](=O)[O-])C(=O)N[C@@H](Cc1ccccc1)C(=O)N[C@@H](CCCCNC(=O)OCc1ccccc1)C(N)=O,Ki,[2],24.2 nM
same,IC50,[3],1.69 nM
same,Ki,[4],0.15 nM
same,IC50,[6],0.509 nM
Cc1cc(O)cc(C)c1C[C@H](N)C(=O)N1Cc2ccccc2C[C@H]1C(=O)N[C@@H](Cc1ccccc1)C(=O)N[C@@H](CCCCNC(=O)OCc1ccccc1)C(=O)O (H-[Dmt][Tic]FK(Cbz)-OH),Selectivity,[1],145
same,IC50,[3],> 10000 nM
same,Kb,[5],0.00372 nM
same,IC50,[6],> 10000 nM

# Source: ChEMBL document CHEMBL1145172, “From the potent and selective mu opioid receptor agonist H-Dmt-d-Arg-Phe-Lys-NH(2) to the potent delta antagonist H-Dmt-Tic-Phe-Lys(Z)-OH” (J Med Chem, 2005)
